Compound activity from PubChem BioAssay.
An excerpt weighted towards active compounds, which were near 1% of everything screened.
FXIa inh 1536 = blocks human coagulation factor XIa protease activity; purified FXIa, Boc-Glu-Ala-Arg-AMC fluorogenic substrate; inhibition, % at 5 µM; actives 0.14% (n = 220,000);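 active means inhibition of at least 40%; inactive means inhibition below 40%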;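 further: fluorescence of freed AMC excited at 355 nm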
hK5 inh = kallikrein 5 (human) inhibition. actives 0.59% (n = 210,000). inhibition, % at 5 µM. recombinant hK5, fluorogenic AMC substrate cleavage. Q9Y337. AID 873;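 active means inhibition of 40% or more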
Thrombin inh = inhibitors of human thrombin. P00734. inhibition, % at 5 µM. AID 1046. alpha-thrombin, Boc-VPR-AMC fluorogenic substrate cleavage. actives 0.26% (n = 220,000);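 active means inhibition at or above 40%; inactive means inhibition below 40%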
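Test system: human alpha-thrombin; medium: pH 7.5 Tris-saline with Tween 20; times: reaction at room temperature; signal: AMC fluorescence at 355 nm excitation and 460 nm emission; also added: Boc-VPR-AMC substrate, 15 µM final; dosing: one concentration per compound, 5 µM, with 0.2% DMSO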
FXIIa inh = inhibitors of human coagulation factor XIIa; purified FXIIa, Boc-QGR-AMC fluorogenic substrate, 2 h; inhibition, % at 5 µM; actives 0.3% (n = 220,000); in the data active means inhibition above about 40%
Target sequence (P00748 20-372 limits assumed): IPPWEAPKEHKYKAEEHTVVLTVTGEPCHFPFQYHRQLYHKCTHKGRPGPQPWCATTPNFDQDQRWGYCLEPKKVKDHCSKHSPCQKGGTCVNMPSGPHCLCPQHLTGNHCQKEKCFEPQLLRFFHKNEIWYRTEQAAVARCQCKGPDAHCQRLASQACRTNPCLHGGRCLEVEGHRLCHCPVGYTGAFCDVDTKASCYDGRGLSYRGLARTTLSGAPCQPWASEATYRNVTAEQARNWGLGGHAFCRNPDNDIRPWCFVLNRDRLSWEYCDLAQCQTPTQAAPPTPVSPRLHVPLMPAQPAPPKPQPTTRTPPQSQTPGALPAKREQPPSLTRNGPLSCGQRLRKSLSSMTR
Target sequence (P00748 373-615 limits assumed): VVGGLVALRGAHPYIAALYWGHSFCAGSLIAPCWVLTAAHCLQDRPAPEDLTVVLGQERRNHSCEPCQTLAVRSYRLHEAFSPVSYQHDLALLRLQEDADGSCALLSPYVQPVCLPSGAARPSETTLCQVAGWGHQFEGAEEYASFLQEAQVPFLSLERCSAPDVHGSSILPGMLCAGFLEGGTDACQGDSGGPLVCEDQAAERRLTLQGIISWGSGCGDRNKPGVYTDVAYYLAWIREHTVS
Hits are given with their value; 0 = inactive; - = no result shown.

SMILES | FXIa inh 1536 | hK5 inh | Thrombin inh | FXIIa inh
Cn1cc(-c2nnc(-c3ccccc3)o2)c2ccccc21 | 0 | 86.8 | 0 | 0
CC(=O)Nc1ccc(NC(=O)CSc2ncnn2-c2ccccc2)cc1 | 0 | 0 | 0 | 42.7
CC(=O)c1ccc(OCC(O)CN2C(C)CCCC2C)cc1 (stereo not given) | 0 | 52.4 | 0 | 0
CCc1ccc(C(=O)COC(=O)CNC(=O)c2ccc(N3C(=O)c4ccccc4C3=O)cc2)cc1 | 0 | 43.7 | 0 | 0
CC(C)(C)c1ccc(OCC(=O)N2CCCCCC2)c(Br)c1 | 0 | 0 | 0 | 0
Cc1ccsc1/C=N/NC(=O)c1ccc2c(c1)OCCO2 | 0 | 0 | 0 | 46
CS(=O)(=O)N(CC(=O)Nc1ccccc1Cl)c1ccc(Cl)cc1 | 0 | 0 | 0 | 0
Cc1ccc(C(=O)NC(C#N)=C(Cl)Cl)cc1 | 0 | 0 | - | 0
COc1ccc(Cl)cc1NC(=O)Nn1cnnc1 | 0 | 0 | 0 | 0
Cc1cccc(OCC(=O)Nc2ccc(N3CCN(C(=O)c4ccco4)CC3)cc2)c1 | 0 | 0 | 0 | 0
CN(c1ncc(C(F)(F)F)cc1Cl)N1C(=O)c2cccc([N+](=O)[O-])c2C1=O | 0 | 46.5 | 0 | 0
COc1ccc(C(=O)CSc2nc3ncccc3[nH]2)cc1OC | 0 | 0 | 0 | 102.4
CCN(CC)CCN1C(=O)c2ccccc2NC1c1ccc(F)cc1 (stereo not given) | 0 | 0 | 0 | 0
CCCc1cc(C(=O)Nc2cccnc2)no1 | 0 | 0 | 0 | 0
COC(=O)C1CCCN1C(=O)COc1ccc(Cl)cc1Br (stereo not given) | 0 | 0 | 0 | 0
O=C(CCS(=O)(=O)c1cccc2nonc12)NC1CCCCCC1 | 0 | 0 | 0 | 0
C[C@@H](C(=O)N1CCN(C(=O)OC(C)(C)C)CC1)n1cc(-c2cn([C@@H](C)C(=O)N3CCN(C(=O)OC(C)(C)C)CC3)nn2)nn1 | 0 | 0 | 0 | 0
Fc1cc(F)c2nc(N3CCCC3)sc2c1 | 0 | 0 | 0 | 103
Fc1cccc2sc(N3CCCCC3)nc12 | 0 | 0 | 0 | 0
N#Cc1ccccc1NC(=O)COC(=O)COc1ccccc1[N+](=O)[O-] | 0 | 0 | 42.4 | 0
NC(=S)NC(=O)/C=C/c1ccccc1 | 0 | 0 | 0 | 0
COCC(=O)n1nc(-c2ccccc2)nc1NCc1cccs1 | 0 | 0 | 86 | 0
COc1cc(NS(=O)(=O)c2ccc(NC(C)=O)cc2)ncn1 | 0 | 0 | 0 | 0
COc1ccc(Cl)cc1-c1nc(-c2ccc(NC(=O)c3cccs3)cc2)no1 | 0 | 0 | 0 | 0
CC(C)c1cc(C(=O)Nc2cccnc2)no1 | 0 | 45 | 0 | 0
SMILES | FXIa inh 1536 | hK5 inh | Thrombin inh | FXIIa inh
COc1ccc(-c2c[n+]3c4n2CCCCC4=C(c2ccccc2)C3)cc1 | 0 | 0 | 58 | 0
O=C(Nc1scc(-c2ccccc2)c1C(=O)O)c1ccco1 | 0 | 59.0 | 49.9 | 0
CCOc1cc(C(=O)NC)cc(OCC)c1OCC | 0 | 44 | 0 | 0
CCOC(=O)C(Cc1ccccc1)C(=O)Nc1cccc2ccccc12 (stereo not given) | 0 | 0 | 0 | 0
CCC(C)Sc1cc(C(F)(F)F)c(C(=O)Nc2ccc(Cl)cc2)cn1 (stereo not given) | 0 | 0 | 0 | 0
Cc1ccc(S(=O)(=O)N2CCCC2C(=O)Nn2cnnc2)cc1 (stereo not given) | 0 | 0 | 0 | 0
CCN(CC)CCN1C(=O)c2ccccc2NC1c1ccccc1F (stereo not given) | 0 | 41.4 | 0 | 0
Cc1ccc(/C=N\Nc2nc3ccc(Cl)cc3[nH]2)o1 | 0 | 0 | 0 | 51.7
CCCNc1cc(C)oc(=O)c1C(=O)CC | 0 | 0 | 0 | 0
Cc1ccc(NC(=O)COC(=O)CNC(=O)c2ccco2)cc1 | 0 | 0 | 0 | 0
O=[N+]([O-])c1nn(-c2cccc(Cl)c2)n(O)c1=NCc1cccnc1 | 0 | 75 | 0 | 0
O=[N+]([O-])c1cccc(-c2nnc(C3CC3)o2)c1 | 0 | 0 | 0 | 0
COC(=O)c1sccc1NC(=O)c1ccc(Cl)s1 | 0 | 0 | 0 | 0
COc1cccc(C(=O)N/N=C/c2ccc(OC3CSC3)cc2)c1 | 0 | 45 | 0 | 0
Cc1ccc(NS(=O)(=O)c2ccc(OCC(=O)Nc3cccc([N+](=O)[O-])c3)c(C)c2)cc1 | 0 | 0 | 0 | 0
O=C(NCc1ccco1)c1c2c(nc3ccccc13)CCC2 | 0 | 0 | 0 | 47.6
COc1ccc(-c2nn(CCC(=O)O)cc2/C=C/C(=O)O)cc1[N+](=O)[O-] | 0 | 0 | 0 | 0
C[C@@H](C(=O)N[C@H](C(=O)O)c1ccccc1)n1nnc2ccccc2c1=O | 0 | 0 | 0 | 0
